The results in this text go back to PMC3606642 (Journal of natural products, 2012).

“Also recorded” adds a separate entry of the source.

The subject of the experiment is heat shock protein 70 (HSP70). Kind of experiment: Western blot analysis of HSP70 expression in U251 cells. Type of experiment: cell-based, human. The following applies: for Stress response (heat shock effect and oxidative stress effect) following treatment: effect abrogated by N-acetyl-cysteine; for HSP70 total cell expression (western blot): 5 μM, 24 h post-treatment. In a few lines:
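U251 glioblastoma cells were grown in DMEM with 10% FBS and 1% penicillin/streptomycin at 37 °C and 5% CO2, plated sub-confluent and grown overnight. They were treated with test compound at 0, 0.1, 0.5, 1 and 5 μM for 24 h. Lysate proteins were quantified, run on SDS–PAGE, transferred to nitrocellulose and probed with anti-HSP70 (1:1000), with actin (1:50,000) as loading control and HRP secondaries (1:5000).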

With `C=C1C(=O)O[C@@H]2C[C@@]1(C)OC[C@H]2[C@H]1CC[C@H]2[C@@H]3C[C@@H](O)[C@@]45C[C@H]4CC(=O)[C@]5(C)[C@H]3CC[C@]12C` [Compound 1, (20R,22R,24R)-21,24-epoxy-3α,5α-cyclo-1-oxowitha-25(27)-enolide], the “Stress response (heat shock effect and oxidative stress effect) following treatment” value (shortened to “Stress response”) is “do not exhibit this stress response”.
Regarding `C=C1C(=O)O[C@@H]2C[C@]1(C)OC[C@H]2[C@H]1CC[C@H]2[C@@H]3CC=C4CC=CC(=O)[C@]4(C)[C@H]3C[C@@H](O)[C@]12C` [Compound 2, (20R,22R,24R)-21,24-epoxy-12β-hydroxy-1-oxowitha-2,25,25(27)-trienolide], the “HSP70 total cell expression (western blot)” value (shortened to “HSP70 total cell expression”) is listed as “upregulation was observed; also recorded: markedly upregulated”; the “Stress response” value was “observed”.
With `C=C1C(=O)O[C@@H]2C[C@]1(C)OC[C@H]2[C@H]1CC[C@H]2[C@@H]3CC=C4CC=CC(=O)[C@]4(C)[C@H]3CC[C@]12C` [Compound 3, withametelin], the “HSP70 total cell expression” value is reported as “upregulation was observed; also recorded: markedly upregulated”; the “Stress response” value is recorded as “observed”.
For the compound `C=C1C(=O)O[C@@H]2C[C@]1(C)OC[C@H]2[C@H]1CC[C@H]2[C@@H]3C[C@@H](O)[C@@]4(O)CC=CC(=O)[C@]4(C)[C@H]3CC[C@]12C` [Compound 4, withametelin O], the “Stress response” value was “do not exhibit this stress response”.
Regarding `C=C1C(=O)O[C@@H]2C[C@]1(C)OC[C@H]2[C@H]1CC[C@H]2[C@@H]3C[C@H]4O[C@]45CC=CC(=O)[C@]5(C)[C@H]3CC[C@]12C` [Compound 5, withametelin F], the “HSP70 total cell expression” value is “upregulation was observed; also recorded: markedly upregulated”; the “Stress response” value is given as “observed”.
